The list is not random: actives were taken first. Their share in the collection is about 2.1%.
PAX8 inh HTS = lowers PAX8-driven luciferase in RMG-I cells; RMG-I TPO-luciferase reporter, SteadyGlo, 24 h; inhibition, % at 12.6 µM; 1.2% of 360,000 active;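 active = mean replicate inhibition at least 60% with every replicate also reaching 60%; inconclusive = only one of the two criteria is met; inactive = mean below 60% and not all replicates reaching 60%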;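 also: luciferase light reporting Pax8 driven TPO promoter activity; plate controls were median of neutral control wells for no effect and mitoxantrone controls for full effect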
MLL AF4-AF9 inh = MLL-AF4/AF9 protein interaction inhibition | AlphaScreen, biotin-AF4 peptide binding to FLAG-AF9 | inhibition, % at 10 µM | 0.47% of 350,000 active | AID 651704;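 active = every replicate reaching a set inhibition limit, whatever the replicate mean, cut at about 25% in these data; inconclusive = mean inhibition reaches that limit but some replicates miss it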;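 also: 0% = plate neutral control median and 100% = total signal loss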
Target sequence (P42568 whole entry, looked up): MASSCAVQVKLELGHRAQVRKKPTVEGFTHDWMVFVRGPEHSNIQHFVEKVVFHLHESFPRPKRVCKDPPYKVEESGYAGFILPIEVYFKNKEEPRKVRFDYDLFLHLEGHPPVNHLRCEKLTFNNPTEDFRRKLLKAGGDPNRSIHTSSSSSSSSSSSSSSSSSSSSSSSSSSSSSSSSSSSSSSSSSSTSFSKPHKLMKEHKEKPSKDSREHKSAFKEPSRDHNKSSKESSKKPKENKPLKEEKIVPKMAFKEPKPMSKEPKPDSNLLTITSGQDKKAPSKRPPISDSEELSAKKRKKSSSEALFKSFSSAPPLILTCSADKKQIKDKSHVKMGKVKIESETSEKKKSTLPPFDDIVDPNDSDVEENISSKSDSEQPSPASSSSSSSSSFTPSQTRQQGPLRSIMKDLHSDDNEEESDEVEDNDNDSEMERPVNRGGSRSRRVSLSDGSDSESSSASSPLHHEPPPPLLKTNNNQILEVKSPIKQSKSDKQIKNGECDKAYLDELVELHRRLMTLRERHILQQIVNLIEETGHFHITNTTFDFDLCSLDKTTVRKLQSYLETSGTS
XiGFP reactiv = reactivates the inactive X chromosome in mouse fibroblasts; AID 743238; 0.055% of 360,000 active; XiGFP mouse fibroblasts, % GFP-positive cells imaging, 3 d; cells co-treated with 5-aza-dC sensitizer; scaled so ellipticine positive control = 100%; activation, % at 7.58 µM;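 active = mean normalized replicate activation at least 10% and every replicate at or above 10%; inconclusive = only one of the two criteria met; inactive = mean below 10% and not all replicates reach 10%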;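 also: 0% = median of on-plate neutral control wells and 100% = ellipticine 6 µM median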
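assay system = SV40-immortalized XiGFP fibroblast cells, line 68-5-11 | buffer or medium = DMEM plus 5-aza-dC sensitizer | doses = single-point pinned compound dosing | times = 3-day compound exposure, then 15 min fixation at room temperature | benchmarks = positive control ellipticine, 6 µM final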
EWS-Fli block = EWS/Fli transcriptional activity inhibition; A673 NR0B1-luciferase reporter, viability-normalised; inhibition, % at 12.6 µM; 0.67% of 350,000 active;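 active = mean inhibition of at least 50% after viability correction, with every replicate also passing that limit; inconclusive = mean reaches 50% but only one of two replicates passes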;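 also: firefly luciferase signal divided by Alamar Blue viability fluorescence both relative to DMSO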
PGC1a acetyl inh = lowers PGC1a acetylation signal in U2OS cells; AlphaScreen anti-acetyl-lysine; with virally co-expressed GCN5 acetyltransferase; AID 651687; inhibition, % at 15.6 µM; 0.17% of 350,000 active;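 active = every replicate shows inhibition of at least 40%; inconclusive = mean inhibition at least 40% but some replicate below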;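 also: 0% = neutral control wells and 100% = positive control wells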
GSIS activator = primary screen for activators of insulin secretion dependent on glucose, INS-1E cells, GLuc reporter luminescence. INS-1E GLuc reporter insulin secretion, 2-3 h. AID 743287. 0.61% of 370,000 active. activation, % at 16.6 µM;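 active = lowest replicate activation of at least 40%, so every replicate reaches that level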;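 also: 0% = median of neutral control wells and 100% = median of IBMX positive control wells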
* = called active by the depositor; ? = inconclusive; nt = no result shown; ! = a repeat was not active.

SMILES	PAX8 inh HTS	MLL AF4-AF9 inh	XiGFP reactiv	EWS-Fli block	PGC1a acetyl inh	GSIS activator
COc1cccc(CN2C[C@@H]3N[C@H](C2)C3c2ccc(-c3ccccc3OC)cc2)c1 (some centres undefined)	?	13	0	-10	-25	82*!
Cc1sc2ncnc(SC(C)C(=O)N3c4ccccc4Sc4ccccc43)c2c1C (centres undefined)	15	-5	0	90*	nt	-6
COc1ccccc1S(=O)(=O)N(C)C[C@@H]1OCc2ccccc2-c2c(n(C)c3ccccc23)C(=O)N([C@H](C)CO)C[C@H]1C	17	3	-1	12	5	12
CCCNC(=O)Cn1sc2nc(C)cc(C)c2c1=O	8	-11	0	2	6	94*
O=C(Nc1ccccc1)C(=O)Nc1ccccn1	nt	nt	nt	nt	11	-13
C[C@H](CO)N1C[C@H](C)[C@@H](CN(C)C(=O)Cc2ccccc2)OCCCC[C@H](C)Oc2ccc(NC(=O)Nc3ccc(C(F)(F)F)cc3)cc2C1=O	87*	-3	0	11	nt	4
Cc1cccc(S(=O)(=O)N2[C@@H]3c4cccc(=O)n4C[C@H]2[C@H](CO)[C@H]3C(=O)NC2CCC2)c1	-14	-2	2	2	7	7
OC1(C#Cc2c(-c3ccsc3)sc3ccccc23)CCCCC1	-11	4	0	-6	nt	88*
O=C(C1CCCC1)N1C[C@@H]2N[C@H](C1)C2c1ccc(-c2cccc(F)c2)cc1 (some centres undefined)	nt	4	0	-4	-17	20
CSc1ccc(/C=N/N2CCN(C)CC2)cc1	-138	8	0	-73	nt	7
O=C(c1ccc(-c2nc3ccccc3s2)s1)N1CCOCC1	66*	1	0	77*	nt	-3
C=CCn1c(=NC(=O)c2cc(Cl)sc2Cl)sc2cc(S(N)(=O)=O)ccc21	33	nt	0	nt	15	44*
CCCC(=O)NC(c1ccc(C(C)C)cc1)c1ccc2cccnc2c1O (centres undefined)	95*	-1	0	45	nt	nt
CC(C)CC#Cc1ccc2c(c1)O[C@@H](CN(C)C(=O)Cc1ccccc1)[C@H](C)CN([C@@H](C)CO)S2(=O)=O	nt	-1	0	27	0	26
CC(C)(C)C(=O)Cn1ncc(N2CCCC2)c(Br)c1=O	nt	nt	nt	nt	4	nt
COc1ccccc1NC(=O)N1CCCCN2[C@H](C1)[C@H](c1ccc(-c3cccc(C)c3)cc1)[C@@H]2CO	35	-2	0	30	3	-28
C=CCNc1nc(Cl)nc(Nc2ccc(OC)cc2)n1	nt	nt	nt	nt	-1	65*
CCCCCc1ccc(OCCC[n+]2ccccc2)c(CCCCC)c1	96*	20	0	38	nt	192*
CC(=O)Nc1ccc2c(c1)C(=O)N(C)C[C@@H](C)[C@@H](CN(C)S(C)(=O)=O)O2	nt	nt	0	nt	nt	18
C[C@@H]1CN([C@@H](C)CO)S(=O)(=O)c2ccc(C#C[C@@H](C)O)cc2O[C@@H]1CN(C)Cc1ccc(-c2ccccc2)cc1	77*	-1	0	11	-21	-13
COc1cccc(C#Cc2ccc([C@@H]3[C@@H](C#N)N(C(=O)C4CCCCC4)[C@H]3CO)cc2)c1	77*	2	0	1	-22	2
COc1ccc(-n2nc([N+](=O)[O-])c(=NCCc3ccccc3)n2O)cc1	94*	10	0	-10	nt	-1
C[C@@H]1CN([C@@H](C)CO)C(=O)c2cc(NC(=O)Nc3ccc(F)cc3)ccc2O[C@@H](C)CCCCO[C@H]1CN(C)Cc1ccc(Cl)c(Cl)c1	72*	0	0	4	6	23
Cc1ccnc(NC(=O)CNC(=O)c2ccco2)c1	3	-2	0	-20	nt	45*
C[C@@H]1CN([C@H](C)CO)C(=O)c2cc(NC(=O)Nc3ccc(C(F)(F)F)cc3)ccc2O[C@@H](C)CCCCO[C@@H]1CN(C)C(=O)NC1CCCCC1	86*	-1	0	2	4	7
SMILES	PAX8 inh HTS	MLL AF4-AF9 inh	XiGFP reactiv	EWS-Fli block	PGC1a acetyl inh	GSIS activator
C[C@H]1CN([C@@H](C)CO)C(=O)Cc2cc(NC(=O)c3ccncc3)ccc2O[C@@H]1CN(C)Cc1ccccc1	-6	-14	0	-1	nt	-1
CCCNC(=O)N1C[C@@H](C)[C@H](OC)CN(C)C(=O)c2ccc(NS(C)(=O)=O)cc2OC[C@H]1C	nt	-4	0	-4	-4	5
CN(C)CCNc1ccc2nnn3c4ccc(O)cc4c(=O)c1c23	-1	-4	0	-5	nt	21
C[C@@H]1CN([C@H](C)CO)S(=O)(=O)c2ccc(C#Cc3ccc(F)cc3)cc2O[C@@H]1CN(C)C(=O)CN(C)C	nt	15	-1	5	-9	53
CN(C)C(=O)[C@@H]1[C@@H](CO)[C@@H]2Cn3c(ccc(-c4cccc(F)c4)c3=O)[C@@H]2N1C(=O)c1ccccn1	5	nt	2	-4	nt	2
COc1cc(/C=N/Nc2cc(C)nc(NS(=O)(=O)c3ccc(C)cc3)n2)ccc1O	16	-2	0	-9	nt	46*
CN(C)c1ccc(-c2cc(O)c3ncccc3c2)cc1	-14	15	0	-19	8	8
C[C@H](CO)N1C[C@H](C)[C@@H](CN(C)C(=O)Nc2ccc(C(F)(F)F)cc2)Oc2c(NS(=O)(=O)c3ccc(Cl)cc3)cccc2C1=O	nt	-2	0	0	-1	-8
COc1ccc(Cn2c(=O)[nH]c3cc(C(=O)NC4CCN(Cc5ccccc5)CC4)ccc32)cc1	-3	8	0	17	4	-14
O=S1(=O)c2ccc(Br)cc2N2CC[C@H](C2)N1Cc1ccc(Cl)cc1	27	-2	0	66*	nt	0
O=C(C[C@H]1C[C@@H]2c3cc(NC(=O)CC4CC4)ccc3O[C@@H]2[C@H](CO)O1)NCc1ccc2c(c1)OCO2	4	-3	0	1	-9	-3
Cc1c(C(=O)N(Cc2ccc(N(C)C)cc2)CC2CCCO2)oc2ccccc12 (centres undefined)	9	19	0	6	-4	-26
O=C(C[n+]1cccc(CNC(=O)c2ccc(OC(F)F)cc2)c1)Nc1ccc(SC(F)F)cc1	67*	nt	1	nt	8	5
N#C[C@H]1[C@@H](c2ccc(C#Cc3ccc(F)cc3)cc2)[C@H](CO)N1C(=O)C1CCCC1	87*	-4	0	28	-29	8
CC(C)CC#Cc1ccc2c(c1)O[C@@H](CN(C)Cc1ccncc1)[C@H](C)CN([C@H](C)CO)S2(=O)=O	92*	2	0	40	5	30
Cc1ccc(S(=O)(=O)Nc2ccc3c(c2)CC(=O)N([C@H](C)CO)C[C@H](C)[C@@H](CN(C)CC2CCCCC2)O3)cc1	nt	9	-1	2	-6	-5
C[C@H]1CCCCO[C@@H](CN(C)Cc2ccc(C(=O)O)cc2)[C@@H](C)CN([C@@H](C)CO)C(=O)c2cc(NS(=O)(=O)c3ccc(Cl)cc3)ccc2O1	87*	-1	0	-17	10	-2
C[C@@H]1CN([C@@H](C)CO)C(=O)Cc2cc(NS(C)(=O)=O)ccc2O[C@H]1CN(C)Cc1ccc(C(=O)O)cc1	-23	-4	0	4	4	3
CCOc1nc(NC(=O)NS(=O)(=O)Oc2ccccc2Cl)nc(-c2ccccc2)n1	nt	nt	nt	nt	-10	60*

Screens from PubChem BioAssay.
